From ChEMBL document CHEMBL3739287, “Diversification of edaravone via palladium-catalyzed hydrazine cross-coupling: Applications against protein misfolding and oligomerization of beta-amyloid” (Bioorg Med Chem Lett, 2016) come the findings set out here.

Bounds are passed on as bounds.

Assay [1] concerns the target T1, Amyloid-beta precursor protein (Homo sapiens, UniProt P05067). Put plainly: Inhibition of amyloid beta (1 to 40 residues) (unknown origin) aggregation incubated for 72 hrs by Thioflavin T assay. The gist of the method:
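Aβ40 (20 μM) aggregation in a kinetic format with ThT (8 μM), fluorescence read over 72 h. IC50 came from dose-response curves of percent inhibition and was collected only for compounds giving >50% inhibition at 25 μM in this assay and IC50 <50 μM in the bio-Aβ42 oligomer assay.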

Assay [2] has as its target T1, Amyloid-beta precursor protein. Put plainly: Inhibition of amyloid beta (1 to 40 residues) (unknown origin) aggregation at 25 uM incubated for 72 hrs by Thioflavin T assay. Summed up:
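Kinetic ThT aggregation format: monomeric Aβ40 (20 μM) with ThT (8 μM) and compound at a single 25 μM concentration. Fluorescence was followed over 72 h, and percent inhibition of aggregation was taken at 72 h.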

Assay [3] has the same target. Put plainly: Inhibition of N-alpha-biotinyl-amyloid beta (1 to 42 residues) (unknown origin) oligomerization incubated for 1 hr by sandwich biotin-avidin assay. The gist of the method: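 Sub-nanomolar detection of N-α-biotinyl-Aβ(1–42) oligomers using single-site NeutrAvidin capture with labeled streptavidin detection. The format recognizes multimeric (>20 kDa) oligomers but not monomer. Compounds were tested over 1–50 μM to build dose-response curves, from which IC50 was determined.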

T1 sequence (P05067 whole entry, the tested form may be a part): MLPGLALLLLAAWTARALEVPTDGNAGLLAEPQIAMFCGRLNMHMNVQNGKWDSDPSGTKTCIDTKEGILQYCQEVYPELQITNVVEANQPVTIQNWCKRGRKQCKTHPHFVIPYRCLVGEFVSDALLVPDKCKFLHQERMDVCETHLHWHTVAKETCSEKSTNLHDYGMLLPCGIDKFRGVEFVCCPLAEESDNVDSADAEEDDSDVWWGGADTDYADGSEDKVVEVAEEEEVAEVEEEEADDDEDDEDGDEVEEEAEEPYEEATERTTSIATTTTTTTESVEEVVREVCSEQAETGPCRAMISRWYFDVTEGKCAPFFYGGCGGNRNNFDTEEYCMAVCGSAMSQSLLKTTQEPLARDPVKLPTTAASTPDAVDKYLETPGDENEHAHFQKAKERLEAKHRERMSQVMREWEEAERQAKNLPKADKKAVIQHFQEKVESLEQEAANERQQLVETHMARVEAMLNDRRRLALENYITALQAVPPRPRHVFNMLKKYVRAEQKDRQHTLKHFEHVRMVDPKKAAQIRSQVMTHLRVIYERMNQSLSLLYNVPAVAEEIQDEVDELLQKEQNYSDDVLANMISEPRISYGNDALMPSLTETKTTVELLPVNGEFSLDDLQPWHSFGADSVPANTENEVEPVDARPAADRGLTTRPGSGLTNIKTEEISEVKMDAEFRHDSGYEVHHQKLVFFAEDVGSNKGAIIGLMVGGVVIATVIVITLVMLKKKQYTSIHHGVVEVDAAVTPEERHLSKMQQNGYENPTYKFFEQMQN

For the molecule `CC1=NN(c2ccc(-n3cccc3)cc2)C(=O)C1`, the IC50 in assay [1] amounted to 26 µM; in assay [3] it was 4 µM. In assay [2], the inhibition turned out to be 60.6%.

In turn, `CC1=NN(c2ccc(C)cc2)C(=O)C1` came in with an inhibition in assay [2] of 16.3%. Moreover, the IC50 in assay [3] is more than 50 µM.

For the molecule `COc1ccc(-c2ccc(N3N=C(C)CC3=O)cc2)cc1`, the IC50 in assay [1] was determined as 3.4 µM; in assay [3] it was 5.1 µM. The inhibition in assay [2] worked out at 69.6%.

As for `COc1cc(F)cc(N2N=C(C)CC2=O)c1`, the inhibition in assay [2] stood at 26.4%. For the same molecule, the IC50 in assay [3] is more than 50 µM.

Regarding `CC1=NN(c2ccc(N(c3ccccc3)c3ccccc3)cc2)C(=O)C1`, the IC50 is more than 50 µM in assay [1] and 4 µM in assay [3]. This molecule returned an inhibition in assay [2] of 50.7%.

`CC1=NN(c2cc(C)ccc2C)C(=O)C1`: the inhibition in assay [2] was 7.4%. The IC50 in assay [3] is more than 50 µM.

As to `CC1=NN(c2ccc(-n3c(-c4ccccc4)cc4ccccc43)cc2)C(=O)C1`, the IC50 is 19.6 µM in assay [1] and 3.5 µM in assay [3]. Moreover, in assay [2], the inhibition turned out to be 71.4%.

Turning to `CC1=NN(c2cccc(COCc3ccccc3)c2)C(=O)C1`, the IC50 in assay [1] was determined as 27 µM; in assay [3], 2.9 µM. The inhibition in assay [2] is 53.4%.

Molecule `CC1=NN(c2ccc3ccccc3c2)C(=O)C1` gave an inhibition in assay [2] of 56.2%. The molecule also displayed an IC50 in assay [3] of more than 50 µM.

In assay [2], `CC1=NN(c2cccc(C)c2)C(=O)C1` showed an inhibition of 30.9%. In assay [3], this molecule had an IC50 of more than 50 µM.

Take `CCc1ccccc1N1N=C(C)CC1=O`: in assay [2], the inhibition was 26.3%. Further, the IC50 in assay [3] was more than 50 µM.

With `COc1cccc(N2N=C(C)CC2=O)c1`, the IC50 in assay [1] and in assay [3] was more than 50 µM in each case. For the same molecule, the inhibition in assay [2] was 39.7%.

As for `CC1=NN(c2ccc(C(F)(F)F)cc2)C(=O)C1`, the inhibition in assay [2] came out at 56.3%. Moreover, the IC50 in assay [3] was more than 50 µM.

Consider `COc1cc(N2N=C(C)CC2=O)nc(OC)n1`, for which the inhibition in assay [2] was 48.2%. Besides, the IC50 in assay [3] is more than 50 µM.

`CC1=NN(c2cc(F)ccc2C)C(=O)C1`: in assay [2], the inhibition is 26.2%. Besides, the IC50 in assay [3] is more than 50 µM.

Turning to `CC1=NN(c2ccc(-c3ccccc3)cc2)C(=O)C1`, the values for the IC50 in assay [1] and in assay [3] were 5.6 µM and 19.5 µM, respectively. In assay [2], the inhibition worked out at 78.7%.

In the case of `CC1=NN(c2ccccc2C)C(=O)C1`, in assay [2], the inhibition amounted to 22.7%. In assay [3], the IC50 was more than 50 µM.

As for `CC1=NN(c2cccc(N3CCCC3)c2)C(=O)C1`, the inhibition in assay [2] came out at 47%. This molecule gave an IC50 in assay [3] of 16.8 µM.

`CC1=NN(c2ccc(C)c(F)c2)C(=O)C1`: the inhibition in assay [2] is 49%. Further, the IC50 in assay [3] is more than 50 µM.

Turning to `CC1=NN(c2ccc(-c3cccnc3)cc2)C(=O)C1`, the figures for the IC50 in assay [1] and in assay [3] were 14.5 µM and 3.9 µM, respectively. In assay [2], this molecule registered an inhibition of 53.2%.

`CC1=NN(c2ccccc2)C(=O)C1` [EDARAVONE] registered an inhibition in assay [2] of 17.2%. In addition, the IC50 in assay [3] is more than 50 µM.

On to `CC1=NN(c2cccnc2)C(=O)C1`, for which, in assay [2], the inhibition worked out at 20.2%. In addition, the IC50 in assay [3] was more than 50 µM.

For orientation: IC50 means the concentration needed to halve the response being measured. Usually inhibition stands for how much of the control response was suppressed. High values mean a strong effect, low ones a weak effect.
